Laboratory results published in ChEMBL document CHEMBL1123453, “Quinazoline antifolates inhibiting thymidylate synthase: benzoyl ring modifications” (J Med Chem, 1986).

How the values were obtained:
[1] = molecular target: T1, Thymidylate synthase (Mus musculus, UniProt P07607); test: In vitro inhibition of L1210 thymidylate synthase
How it was run: (§1)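 Thymidylate synthase purified from L1210 cells; IC50 determined, with CB3717 assayed as the reference control alongside each compound.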

[2] = molecular target: T1, Thymidylate synthase; test: In vitro inhibition of L1210 thymidylate synthase with CB3717 as control; how it was run: as §1
[3] = test system: L1210; test: The compound was evaluated for the inhibition of growth of L1210 cells in culture; assay type: functional, cell-based; details: Mus musculus
How it was run: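 L1210 cells grown in culture; growth inhibition reported as the ID50 in μM.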

[4] = molecular target: T2, Dihydrofolate reductase (Mus musculus, UniProt P00375); test: The compound was evaluated in vitro for inhibition of purified L1210 dihydrofolate reductase
T2 sequence (P00375 whole entry): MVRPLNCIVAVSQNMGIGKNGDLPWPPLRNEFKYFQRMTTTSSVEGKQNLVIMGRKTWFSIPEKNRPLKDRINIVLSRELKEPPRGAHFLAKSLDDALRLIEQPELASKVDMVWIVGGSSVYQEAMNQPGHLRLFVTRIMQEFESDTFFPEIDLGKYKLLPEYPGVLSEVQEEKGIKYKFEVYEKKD

T1 sequence (P07607 whole entry): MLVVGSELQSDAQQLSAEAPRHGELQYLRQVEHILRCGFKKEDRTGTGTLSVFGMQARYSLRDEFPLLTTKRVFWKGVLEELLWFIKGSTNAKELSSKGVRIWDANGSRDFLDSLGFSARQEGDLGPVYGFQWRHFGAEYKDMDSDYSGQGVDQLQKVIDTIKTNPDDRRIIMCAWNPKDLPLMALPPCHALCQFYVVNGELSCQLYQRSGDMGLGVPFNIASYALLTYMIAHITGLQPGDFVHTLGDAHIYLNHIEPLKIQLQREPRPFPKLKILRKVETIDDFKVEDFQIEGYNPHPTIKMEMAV

Row | SMILES | IC50 [1] [µM] | IC50 [2] [µM] | IC50 [3] [µM] | IC50 [4] [µM]
1 | C#CCN(Cc1ccc2nc(N)nc(O)c2c1)c1ccc(C(=O)NC(CCC(=O)O)C(=O)O)c(C)c1 (configuration not stated) | 0.4 | 0.019 | 24 | 25
2 | C#CCN(Cc1ccc2nc(N)nc(O)c2c1)c1ccc(C(=O)NC(CCC(=O)O)C(=O)O)c(Cl)c1 (configuration not stated) | 0.03 | 0.014 | 12 | 11

Now from value to compound:

Row | IC50 [1] [µM] | IC50 [2] [µM] | IC50 [3] [µM] | IC50 [4] [µM] | SMILES
3 | > 5 | 0.0144 | 37 | 3 | C#CCN(Cc1ccc2nc(N)nc(O)c2c1)c1c(Cl)cc(C(=O)NC(CCC(=O)O)C(=O)O)cc1Cl (configuration not stated)
4 | 5 | 0.0144 | 72 | 3 | C#CCN(Cc1ccc2nc(N)nc(O)c2c1)c1ccc(C(=O)NC(CCC(=O)O)C(=O)O)cc1Cl (configuration not stated)
5 | – | – | 7 | – | C#CCN(Cc1ccc2[nH]c(N)nc(=O)c2c1)c1ccc(C(=O)NC(CCC(=O)O)C(=O)O)cc1 (configuration not stated)
